Results on 14 compounds are retold here after PubChem BioAssay.

Experiment [1] is described as follows: inhibitors of TNFa-induced NFkB p65 translocation, primary screen, imaging, HUVEC, MLSMR starter and 10KST1 sets (AID 438;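 active means inhibition above 20% together with a positive visual image hit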;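 further: compound added about 3h40 before a 20 min TNFalpha stimulation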;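 on inhibition: signal is the nuclear over cytoplasmic p65 intensity ratio per well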). As to conditions: HUVEC TNFa-induced p65 nuclear translocation; cell count: measured here: nuclei count (cytotoxicity indicator), at 2.08 µM; inhibition: at 2 µM, stronger effect = higher value, 0% TNFa-plus-vehicle, 100% no-TNFa wells.
Experiment [2] in a line: reduction of polyQ htt aggregates in cells – imaging, exon1htt(103Q)mCFP cells, high-content imaging, primary screen (AID 483).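 Further: compound exposure lasted 3 days before fixation.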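 On nuclei count: percent of the per-plate median nuclei count of sample wells.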 The following applies: exon1htt(103Q)mCFP cell line, aggregate imaging, at 2 µM; inhibition of aggregation: stronger effect = higher value; nuclei count: measured here: cell count, toxicity.
The nature of experiment [3]: endothelial E-selectin expression blockers – imaging, HUVEC, immunofluorescence, MLSMR starter and 10KST1 sets, primary screen (AID 487;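 active means visually confirmed hit in the image check and inhibition above 20%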;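 on inhibition: signal is fraction of cell area covered by stained E-selectin grains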;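 on nuclei count: 100% = median nuclei count of all wells on the same plate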). As to conditions: HUVEC TNFalpha-induced E-selectin immunofluorescence imaging, at 2 µM; inhibition: stronger effect = higher value; nuclei count: measured here: cell number, toxicity.
Experiment [4] has as its target Voltage-gated potassium channel subunit beta-2 (Rattus norvegicus) (UniProt P62483). Nature of the experiment: inhibitors of rat Kvbeta2 reductase activity – biochemical, NADPH fluorescence, primary screen (AID 622;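 active means fluorescence slope higher than the sample average by over 3 SD, cut at about -0.22 in these data, passing the limit was not always enough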;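 further: slope of raw intensity against log time taken from 70 to 1610 s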). The following applies: recombinant KvBeta, 4-cyanobenzaldehyde reduction, at 10 µM, stronger effect = higher value.
For experiment [5] the target is unchanged. Put plainly: enhancers of rat Kvbeta2 NADPH turnover – biochemical, NADPH fluorescence, primary screen (AID 623;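 active means NADPH fluorescence slope more negative than the mean of all samples by about 3 SD, 99.7% confidence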;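 further: fluorescence intensity change per second fitted from 20 to 320 s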). The following applies: Recombinant KvBeta, NADPH fluorescence decrease slope, 10 min; at 10 µM; stronger effect = lower value.
Experiment [6] deals with Muscarinic acetylcholine receptor M4 (Homo sapiens) (UniProt P08173). Nature of the experiment: M4-linked GIRK flux change, two-sided – cell-based, HEK293 M4/GIRK, thallium flux, BTC-AM, M4 allosteric agonist project, primary screen (AID 625;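 active means fluorescence slope after compound addition differing from the mean of all tested samples at 99.7% confidence, mostly higher but some lower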;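 further: thallium influx through GIRK channels coupled to M4 in HEK293 cells with BTC-AM dye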). The following applies: at 10 µM, actives lie on both sides. A digest of the protocol:
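Material: M4/GIRK1/GIRK2 stable HEK293 cell line. Medium: pH 7.3 thallium assay buffer. Dosing: single compound concentration, 10 µM final. Schedule: 1 h dye loading, 2 min kinetic read. Measured by: kinetic fluorescence with BTC-AM dye. Read-out: post-addition slope, 15–24 s, of baseline-normalized fluorescence. Benchmarks: carbachol and DMSO controls.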

Experiment [7] can be described thus: blockers of RIG-like receptor reporter activation – cell-based, Sendai virus stimulus, luciferase, 10K MLSCN set, TLR/RLR signaling modifier project, primary screen (AID 602276;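 active means inhibition at or above 50% at 10 µM; inactive means inhibition below 50%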;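 further: firefly luciferase from ISG56 promoter only with Renilla not read in this screen; 0% = Sendai virus plus DMSO and 100% = medium plus DMSO without virus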). The following applies: HEK293 RL24 IRF3 luciferase reporter, at 10 µM, stronger effect = higher value. (In a reporter assay the amount or activity of a reporter protein is the signal.)
A short description of experiment [8]: TLR3 IRF3 reporter activation blockers – cell-based, poly I:C stimulus, luciferase, 10K MLSCN set, primary screen (AID 602277;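 active means inhibition of the reporter signal at or above 50%; inactive means inhibition below 50%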). As to conditions: HEK293-TLR3 RL24 IRF3 luciferase reporter, at 10 µM, stronger effect = higher value.

Activity calls are given as the source filed them.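 How the source made its calls, unless noted: active means visual image review flags a hit and inhibition of aggregation exceeds 20%; inconclusive means visual hit but inhibition at or below 20%; inactive means no hit on visual image review.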

Voltage-gated potassium channel subunit beta-2 (Rattus norvegicus), sequence (P62483 whole entry, looked up): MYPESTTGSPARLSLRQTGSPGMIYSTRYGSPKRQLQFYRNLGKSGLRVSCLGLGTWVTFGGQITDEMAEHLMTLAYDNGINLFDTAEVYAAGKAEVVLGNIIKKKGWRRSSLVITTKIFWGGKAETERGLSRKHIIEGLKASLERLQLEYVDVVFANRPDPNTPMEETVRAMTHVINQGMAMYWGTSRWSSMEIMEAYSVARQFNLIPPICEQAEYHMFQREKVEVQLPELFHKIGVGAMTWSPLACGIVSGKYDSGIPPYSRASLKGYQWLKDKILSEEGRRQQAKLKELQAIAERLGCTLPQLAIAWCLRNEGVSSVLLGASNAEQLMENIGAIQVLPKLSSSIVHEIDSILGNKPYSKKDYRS
Muscarinic acetylcholine receptor M4 (Homo sapiens), sequence (P08173 whole entry, looked up): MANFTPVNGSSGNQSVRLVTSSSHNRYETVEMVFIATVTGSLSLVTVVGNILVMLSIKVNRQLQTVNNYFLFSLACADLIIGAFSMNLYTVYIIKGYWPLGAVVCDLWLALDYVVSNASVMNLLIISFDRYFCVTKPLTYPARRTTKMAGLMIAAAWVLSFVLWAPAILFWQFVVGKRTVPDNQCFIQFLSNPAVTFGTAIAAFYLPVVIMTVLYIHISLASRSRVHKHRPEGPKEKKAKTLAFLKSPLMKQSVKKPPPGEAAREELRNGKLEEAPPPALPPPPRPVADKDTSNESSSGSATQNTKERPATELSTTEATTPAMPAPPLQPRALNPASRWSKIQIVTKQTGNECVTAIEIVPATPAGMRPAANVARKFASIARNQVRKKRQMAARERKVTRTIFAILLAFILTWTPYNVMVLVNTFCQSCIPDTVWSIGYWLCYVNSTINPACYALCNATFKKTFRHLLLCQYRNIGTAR

Consider `COC(=O)Cc1csc(N)n1`, for which the cell count in experiment [1] was found to be 743. The inhibition (as a rule, the relative decrease from the control value, in per cent) in experiment [1] is 10% (inactive); in experiment [3] it was -54.5% (inactive); in experiment [7] it was 12.4% (inactive); in experiment [8], 22.3% (inactive). In addition, the inhibition of aggregation in experiment [2] is 15% (inactive). Besides, the nuclei count in experiment [2] was 109%; in experiment [3], 122%. For the same compound, the fluorescence slope was -0.529 (inactive) in experiment [4] and 0.00536 (inactive) in experiment [6]. For the same compound, the NADPH fluorescence slope in experiment [5] was 2.5e-05 (inactive).
For `Cc1c(Cc2ccccc2)sc(N)c1C(N)=O`, the cell count in experiment [1] worked out at 335. For the same compound, the inhibition in experiment [1] is -13% (inactive); in experiment [3] it was -32.2% (inactive); in experiment [7], 9.38% (inactive); in experiment [8] it was 10.8% (inactive). The inhibition of aggregation in experiment [2] is -0.8% (inactive). For the same compound, the nuclei count in experiment [2] is 115%; in experiment [3], 113%. For the same compound, the values for the fluorescence slope in experiment [4] and in experiment [6] were -0.574 (inactive) and 0.00569 (inactive), respectively. In addition, in experiment [5], the NADPH fluorescence slope was -2.6e-06 (inactive).
Consider `O=C(COc1ccc(Cl)cc1)Nc1nc(-c2cccs2)cs1`, for which, in experiment [1], the cell count amounted to 718. Moreover, the inhibition in experiment [1] was -6.1% (inactive); in experiment [3], -32.4% (inactive); in experiment [7], 1.13% (inactive); in experiment [8] it was 0.877% (inactive). Besides, in experiment [2], the inhibition of aggregation is -1.6% (inactive). The results for the nuclei count in experiment [2] and in experiment [3] were 110% and 114%, respectively. For the same compound, the fluorescence slope in experiment [4] is -0.567 (inactive); in experiment [6], 0.00605 (inactive). Further, the NADPH fluorescence slope in experiment [5] is 2.5e-05 (inactive).
Take `CCOC(=O)Nc1ccc2c(c1)N(C(=O)CN(CC)CC)c1ccccc1C=C2`: in experiment [1], the cell count came out at 389. Moreover, the inhibition is 3.3% (inactive) in experiment [1], -96.2% (inactive) in experiment [3], 18.3% (inactive) in experiment [7] and 26.3% (inactive) in experiment [8]. Also, in experiment [2], the inhibition of aggregation was -9.7% (inactive). Besides, the nuclei count in experiment [2] amounted to 108%; in experiment [3], 119%. The fluorescence slope in experiment [4] is -0.577 (inactive); in experiment [6], 0.00312 (inactive). In addition, the NADPH fluorescence slope in experiment [5] is -0.000132 (inactive).
Take `COc1ccc(NCc2nnc(SCC(=O)Nc3cc(C)cc(C)c3)o2)cc1`: the cell count in experiment [1] turned out to be 396. The inhibition in experiment [1] is -1.1% (inactive); in experiment [3], 36.7% (inactive); in experiment [7], 11% (inactive); in experiment [8], 22.6% (inactive). The inhibition of aggregation in experiment [2] was 8.7% (inactive). The nuclei count in experiment [2] amounted to 101%; in experiment [3] it was 79.5%. In addition, the fluorescence slope was -0.4 (inactive) in experiment [4] and 0.00688 (inactive) in experiment [6]. For the same compound, in experiment [5], the NADPH fluorescence slope was -0.000139 (inactive).
Take `COc1ccc(/C=N/n2c(=O)[nH]c3c([nH]c4ccc(C)cc43)c2=O)cc1CN1CCOCC1`: the cell count in experiment [1] amounted to 643. The inhibition in experiment [1] was 2.6% (inactive); in experiment [3], 4.3% (inactive); in experiment [7] it was -0.771% (inactive); in experiment [8] it was 11.2% (inactive). Further, the inhibition of aggregation in experiment [2] is 16.8% (inactive). Moreover, the figures for the nuclei count in experiment [2] and in experiment [3] were 74.3% and 98.4%, respectively. The fluorescence slope is -0.407 (inactive) in experiment [4] and 0.00369 (inactive) in experiment [6]. Moreover, the NADPH fluorescence slope in experiment [5] was -0.000488 (inactive).
Turning to `Cn1c(=O)n(C)c2cc(NC(=O)C(F)(F)F)ccc21`, the cell count in experiment [1] stood at 231. Further, the inhibition in experiment [1] is -14.4% (inactive); in experiment [3], -10.9% (inactive); in experiment [7], 5.97% (inactive); in experiment [8], 17.7% (inactive). The inhibition of aggregation in experiment [2] is 34.3% (active). For the same compound, the nuclei count stood at 96.5% in experiment [2] and 103% in experiment [3]. For the same compound, the fluorescence slope in experiment [4] is -0.449 (inactive); in experiment [6] it was 0.00534 (inactive). Besides, in experiment [5], the NADPH fluorescence slope was -3.6e-06 (inactive).
As for `CC(=O)N1C(=O)C2(C(C#N)=C(N)Oc3cc(C)oc(=O)c32)c2ccccc21` (centres undefined), in experiment [1], the cell count was found to be 438. The inhibition is 3.8% (inactive) in experiment [1], -54.5% (inactive) in experiment [3], -9.7% (inactive) in experiment [7] and -6.69% (inactive) in experiment [8]. Moreover, the inhibition of aggregation in experiment [2] is -2.1% (inactive). The nuclei count was found to be 108% in experiment [2] and 110% in experiment [3]. For the same compound, the fluorescence slope was -0.511 (inactive) in experiment [4] and 0.00547 (inactive) in experiment [6]. Moreover, the NADPH fluorescence slope in experiment [5] is -0.00027 (inactive).
With `CN(CC(=O)N1CCN(c2ccccn2)CC1)S(=O)(=O)c1ccc2ccccc2c1`, the cell count in experiment [1] is 395. The inhibition in experiment [1] was 0.9% (inactive); in experiment [3], -109% (inactive); in experiment [7], 4.05% (inactive); in experiment [8], 4.08% (inactive). Besides, the inhibition of aggregation in experiment [2] is 1.9% (inactive). Moreover, the nuclei count in experiment [2] turned out to be 115%; in experiment [3], 119%. In addition, the fluorescence slope in experiment [4] was -0.478 (inactive); in experiment [6] it was 0.00469 (inactive). Besides, the NADPH fluorescence slope in experiment [5] was -7e-05 (inactive).
On to `CC(C(=O)Oc1ccc2c(c1)OCO2)N1C(=O)c2ccccc2C1=O` (centres undefined), for which the cell count in experiment [1] was 790. Besides, the inhibition in experiment [1] was -10.1% (inactive); in experiment [3] it was -33.5% (inactive); in experiment [7] it was 23.3% (inactive); in experiment [8], 27.7% (inactive). Further, in experiment [2], the inhibition of aggregation is 9.8% (inactive). Further, the nuclei count came out at 104% in experiment [2] and 101% in experiment [3]. Besides, the results for the fluorescence slope in experiment [4] and in experiment [6] were -0.609 (inactive) and 0.00538 (inactive), respectively. In addition, the NADPH fluorescence slope in experiment [5] is -2.3e-05 (inactive).
Consider `COc1ccc(-c2cc(C(=O)N3CCN(Cc4ccccc4)CC3)no2)cc1OC`, for which the cell count in experiment [1] was 463. Further, the inhibition was -23% (inactive) in experiment [1], -36% (inactive) in experiment [3], 8.32% (inactive) in experiment [7] and 12.9% (inactive) in experiment [8]. Besides, the inhibition of aggregation in experiment [2] was -5.8% (inactive). Besides, the nuclei count is 106% in experiment [2] and 112% in experiment [3]. In addition, the fluorescence slope is -0.318 (inactive) in experiment [4] and 0.00627 (inactive) in experiment [6]. The NADPH fluorescence slope in experiment [5] is -6.6e-05 (inactive).
Consider `CC12CN3CC(C)(CN(C1)C3c1ccc(Br)cc1)C2` (centres undefined), for which, in experiment [1], the cell count was found to be 565. The inhibition in experiment [1] was -1.2% (inactive); in experiment [3], -50.4% (inactive); in experiment [7] it was 13.8% (inactive); in experiment [8], 13.4% (inactive). In addition, the inhibition of aggregation in experiment [2] was 5.1% (inactive). Besides, the nuclei count in experiment [2] came out at 97.5%; in experiment [3], 96.1%. Further, the fluorescence slope in experiment [4] was -0.607 (inactive); in experiment [6] it was 0.00246 (inactive). Moreover, the NADPH fluorescence slope in experiment [5] was -4.3e-05 (inactive).
Turning to `Cc1ccc(C)c(N2CCN(C(=O)c3ccc(CS(=O)(=O)c4ccccc4C)o3)CC2)c1`, the cell count in experiment [1] is 555. Also, the inhibition was -15.1% (inactive) in experiment [1], -45.9% (inactive) in experiment [3], 11.1% (inactive) in experiment [7] and 45.6% (inactive) in experiment [8]. Besides, the inhibition of aggregation in experiment [2] was 12.7% (inactive). Moreover, the nuclei count came out at 95.8% in experiment [2] and 125% in experiment [3]. For the same compound, the fluorescence slope in experiment [4] was -0.555 (inactive); in experiment [6], 0.00481 (inactive). The NADPH fluorescence slope in experiment [5] was 4.4e-05 (inactive).
As for `O=C(Nc1ccccc1C(=O)N1CCCCCC1)c1cccc(S(=O)(=O)N2CCOCC2)c1`, the cell count in experiment [1] amounted to 492. Further, the inhibition is -6.5% (inactive) in experiment [1], -60.5% (inactive) in experiment [3], 3.13% (inactive) in experiment [7] and 10.6% (inactive) in experiment [8]. In addition, in experiment [2], the inhibition of aggregation is -11.4% (inactive). Further, the figures for the nuclei count in experiment [2] and in experiment [3] were 74.5% and 84.2%, respectively. The fluorescence slope is -0.572 (inactive) in experiment [4] and 0.00535 (inactive) in experiment [6]. The NADPH fluorescence slope in experiment [5] was -2.1e-05 (inactive).
